Assay results from paper PMC3329777 (The Journal of Organic Chemistry, 2010).
Values after ≈ are worked out from the molar mass of the structure shown. Like-named read-outs stand apart in the source and are kept apart here.

Experiments:
[1] = tested on: PC3, DU145, MDA-MB-231 and Jurkat cells; assay: Antiproliferative activity against four human tumor cell lines; assay type: cell-based
[2] = tested on: Jurkat (T-cell leukemia) cells; assay: MTS cytotoxicity assay, Jurkat cells; assay type: cell-based; conditions: Homo sapiens, 24 h, read-out: IC50 Jurkat
Outline: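 Jurkat line: cells were kept in RPMI-1640 with 10% fetal bovine serum and penicillin-streptomycin (100 U/mL / 100 μg/mL) at 37 °C, humidified 5% CO2. They were seeded at 2,000 cells/well in 96-well plates. After 24 h they were exposed to a range of test compound concentrations for […]. Growth was measured by MTS reagent with absorbance at 490 nm, expressed relative to compound-free controls, mean ± SE.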

[3] = tested on: MDA-MB-231 (breast) cells; assay: Cell proliferation assay; assay type: cell-based, human
Outline: (§1)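 DU145, PC3 and MDA-MB-231 lines only. Cells came from ATCC frozen stocks. PC3 was grown in F12K, DU145 and MDA-MB-231 in DMEM, all with 10% FBS plus penicillin/streptomycin. Equal cell numbers were seeded and held at 37 °C, 5% CO2 until log phase. Medium was then replaced with test compound (0–30 μM) for 48 h, then removed and plates frozen at -80 °C. After thawing to rt, CyQuant reagent was added and fluorescence read at 485/530 nm. Eight replicates per concentration; values are cell-number increase versus untreated controls, mean ± SE.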

PC3 (prostate) cells = assay: Cell proliferation assay; assay type: cell-based, human
Outline: as §1

DU145 (prostate) cells = assay: Cell proliferation assay; assay type: cell-based, human
Outline: as §1

[4] = Decomposition of polysulfanes with hydroxide ion, monitored by HPLC; assay type: physicochemical; conditions: 6A-F 2.5 mM, methanol/water 99.9:0.1, after 1 hr
Outline: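 Test polysulfane mixture (2.5 mM) with acetanilide internal standard (0.25 mM) was treated with NaOH (0.625, 1.25, 1.875 or 2.5 mM) in methanol. After 1 h of equilibration, samples were analysed by reversed-phase C18 HPLC at 1 mL/min, rt, with UV at 254 nm. Elution used a methanol/water gradient of 15→95% methanol over 30 min, held 15 min.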

[5] = Ethanethiol-induced desulfuration; assay type: physicochemical
[6] = Intrinsic solubility determination; assay type: physicochemical
[7] = cited from earlier work
[8] = room temperature, equilibrium time 24 h, average of three measurements

Polysulfanes and elemental sulfur distribution (HPLC, internal standard = 100) ([4]; 0.25 hydroxide ion equivalents)	Polysulfanes and elemental sulfur distribution (HPLC, internal standard = 100) ([4]; 0.5 hydroxide ion equivalents)	Polysulfanes and elemental sulfur distribution (HPLC, internal standard = 100) ([4]; 0.75 hydroxide ion equivalents)	Polysulfanes and elemental sulfur distribution (HPLC, internal standard = 100) ([4]; 1.0 hydroxide ion equivalents)	SMILES	other results
2.3	2.1	1.8	1.5	COCCOCCOCCNC(=O)c1ccc2ssssssc2c1 [Compound 6D, N-(2-(2-(2-methoxyethoxy)ethoxy)ethyl)benzo[g][1,2,3,4,5,6]hexathiocine-8-carboxamide]	–
3.0	2.8	4.7	1.6	COCCOCCOCCNC(=O)c1ccc2c(c1)SSSSSSS2 [Compound 6E, N-(2-(2-(2-Methoxyethoxy)ethoxy)ethyl)benzo[h][1,2,3,4,5,6,7]heptathionine-9-carboxamide]	–

The next lines start with the compound.

SMILES	Polysulfanes and elemental sulfur distribution (HPLC, internal standard = 100) ([4]; 0.25 hydroxide ion equivalents)	Polysulfanes and elemental sulfur distribution (HPLC, internal standard = 100) ([4]; 0.5 hydroxide ion equivalents)	Polysulfanes and elemental sulfur distribution (HPLC, internal standard = 100) ([4]; 0.75 hydroxide ion equivalents)	Polysulfanes and elemental sulfur distribution (HPLC, internal standard = 100) ([4]; 1.0 hydroxide ion equivalents)	other results
Sc1ccccc1S [1,2-Benzenedithiol]	–	–	–	–	Toxicity to the cancer cell lines (in words) [1]: nontoxic; IC50 [2]: 60 µM; Effect on proliferation of MDA-MB-231 cells ([3]; 48 h): minimal effect; IC50 ([3]; Homo sapiens, MDA-MB-231, 48 h, read-out: IC50 MDA-MB-231): > 30 µM; Effect on growth of PC3 cells (PC3 (prostate) cells; 48 h): stimulated the growth; IC50 PC-3 (PC3 (prostate) cells; 48 h incubation, 0–30 μM, 96-well plates): No effect; IC50 (DU145 (prostate) cells; Homo sapiens, DU-145, 48 h, read-out: IC50 DU145): > 30 µM; Inhibition of proliferation of DU145 cells (DU145 (prostate) cells; at concentrations of 10 μM and above, 48 h): ~ 40%
COCCOCCOCCNC(=O)c1ccc2c(c1)SSS2 [Compound 6A, N-(2-(2-(2-Methoxyethoxy)ethoxy)ethyl)benzo[d][1,2,3]trithiole-5-carboxamide]	10.9	13.2	14.2	14.2	–
COCCOCCOCCNC(=O)c1ccc2c(c1)SSSSS2 [Compound 6C, N-(2-(2-(2-Methoxyethoxy)ethoxy)ethyl)benzo[f][1,2,3,4,5]pentathiepine-7-carboxamide]	362.4	289.2	222.9	163.9	Time of ethanethiol-induced desulfuration ([5]; in aqueous methanol): ~ 2 min; Time of ethanethiol-induced desulfuration ([5]; in benzene): 4 h
COCCOCCOCCNC(=O)c1ccc2c(c1)SSSSSSSSS2 [Compound 6F, N-(2-(2-(2-Methoxyethoxy)ethoxy)ethyl)benzo[j][1,2,3,4,5,6,7,8,9]nonathiacyclo-undecine-11-carboxamide]	2.1	3.7	3.8	3.1	–
[S] [Compound S8, Elemental sulfur]	12.3	23.1	26.7	32.4	Fold lower solubility by comparison to 6A-F [6]: ~ 50 fold; Solubility in methanol [6, 8]: 330 ± 30 µg/mL (≈ 10.3 mM); Solubility in water [6, 8]: 0.14 ± 0.02 µg/mL (≈ 0.00437 mM); Solubility in ethanol [7]: 510 µg/mL (≈ 15.9 mM); Solubility in water [7]: 0.4 µg/mL (≈ 0.0125 mM)
